Screening results from PubChem BioAssay.
An excerpt weighted towards active compounds, which were near 5.3% of everything screened.
FAK inh: FAK (human) kinase inhibition | Q05397 | biochemical FAK kinase activity assay | inhibition, %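 (tested at 7 µM)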 | 97,000 tested, 0.84% active | AID 727; in the data active = inhibition above about 19%;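 note: 0% = DMSO and 100% = reference compound high control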
Target sequence (Q05397 whole entry, looked up): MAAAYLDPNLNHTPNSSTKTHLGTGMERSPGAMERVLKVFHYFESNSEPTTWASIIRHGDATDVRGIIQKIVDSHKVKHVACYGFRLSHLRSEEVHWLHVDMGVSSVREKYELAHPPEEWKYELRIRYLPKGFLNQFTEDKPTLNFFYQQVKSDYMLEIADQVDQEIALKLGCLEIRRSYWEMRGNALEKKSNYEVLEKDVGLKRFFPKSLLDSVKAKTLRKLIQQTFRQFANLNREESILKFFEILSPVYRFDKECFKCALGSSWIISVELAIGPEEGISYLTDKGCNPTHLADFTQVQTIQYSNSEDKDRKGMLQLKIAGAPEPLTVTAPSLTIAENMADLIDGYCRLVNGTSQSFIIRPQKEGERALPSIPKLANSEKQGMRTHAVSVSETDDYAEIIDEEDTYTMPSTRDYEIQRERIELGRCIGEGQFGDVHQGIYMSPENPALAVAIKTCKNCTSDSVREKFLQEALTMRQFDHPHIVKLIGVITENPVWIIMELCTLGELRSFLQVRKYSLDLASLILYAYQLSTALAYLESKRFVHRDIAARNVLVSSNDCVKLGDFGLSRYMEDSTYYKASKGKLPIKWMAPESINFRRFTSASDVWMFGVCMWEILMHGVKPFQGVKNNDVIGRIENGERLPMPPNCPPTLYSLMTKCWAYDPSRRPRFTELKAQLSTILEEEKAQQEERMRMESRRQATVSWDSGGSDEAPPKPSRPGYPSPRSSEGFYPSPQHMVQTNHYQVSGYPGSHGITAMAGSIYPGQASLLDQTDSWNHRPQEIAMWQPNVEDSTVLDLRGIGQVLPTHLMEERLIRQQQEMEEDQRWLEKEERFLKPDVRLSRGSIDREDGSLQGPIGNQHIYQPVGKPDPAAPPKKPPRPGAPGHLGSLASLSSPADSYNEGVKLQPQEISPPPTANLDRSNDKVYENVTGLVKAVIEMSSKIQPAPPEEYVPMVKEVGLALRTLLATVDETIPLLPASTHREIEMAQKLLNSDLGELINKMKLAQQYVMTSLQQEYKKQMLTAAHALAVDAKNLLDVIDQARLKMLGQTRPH
Plk1 PBD FP: inhibitors of human Plk1 polo box domain binding; P53350; inhibition, %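 (tested at about 20 µM)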; 97,000 tested, 0.13% active; Plk1 PBD phosphopeptide binding, fluorescence polarization; in the data active = inhibition above about 34%, passing the limit was not always enough
PLK1 kinase inh: PLK1 (human) kinase inhibition; P53350; recombinant PLK1 kinase, TR-FRET peptide phosphorylation; inhibition, % at 10 µM; 97,000 tested, 0.53% active; AID 619;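 active = inhibition of 50% or more in the single-concentration screen; inactive = inhibition below 50%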;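 note: 0% = DMSO max control and 100% = H-89 dihydrochloride min control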
EphB4 antag: blocks human EphB4 binding to ephrin-B2; P54760; EphB4 LBD / TNYL-RAW-Alexa532 peptide, fluorescence polarization; inhibition, % at 7 µM; 97,000 tested, 0.15% active; AID 720;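 active = inhibition above the screen-wide mean inhibition plus 3 SD, cut at about 15% in these data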;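 note: 0% = DMSO wells and 100% = excess unlabeled TNYL-RAW peptide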
Rev-RRE block: HIV Rev-RRE protein-RNA interaction inhibition | Rev peptide-RRE RNA binding, FRET | inhibition, % at 8 µM | 97,000 tested, 0.79% active | AID 704;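 active = inhibition above the screen-wide mean plus 3 SD, cut at about 35% in these data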;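 note: 0% = median DMSO wells and 100% = median Neomycin B control wells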
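assay system = Cy5-tagged RRE RNA duplex with fluorescein-tagged Rev peptide | incubation = 5 + 15 min at 25 °C | also added = labelled Rev peptide | measure = % inhibition of FRET ratio versus controls | benchmarks = DMSO wells as 0% and neomycin B wells as 100% inhibition | measured by = FRET fluorescence readout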
Cav32 inh: human Cav3.2 channel inhibition, primary screen; O95180; Cav3.2-expressing cells, Fluo-4 calcium fluorescence FDSS; active compounds read low; B-score at 10 µM; 100,000 tested, 4% active;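 active = single-dose well whose peak fluorescence ratio is a statistical outlier from its plate by either plate-standardised score or position-corrected B-score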
* hit, by the source's call; . = no result given; ! = a repeat was not active; [ ] = another dose, or the depositor's remark.

SMILES	FAK inh	Plk1 PBD FP	PLK1 kinase inh	EphB4 antag	Rev-RRE block	Cav32 inh
CCN1CC=C2C(C#N)=C(N)C(C#N)(C#N)C(c3cc(Cl)ccc3Cl)C2C1 (centres undefined)	3	-64	10	0	66*	.
COc1cc(N2CCCC2)c(OC)cc1/C=c1/sc2nc3ccccc3n2c1=O	2	-262	-40	-16	133*[fluorescence artefact?]	.
Cn1nc(-c2ccccc2)c(C(=O)Nc2ccc(Cl)cc2)c1Cl	0	-2	-1	-2	2	0.16
O=C(O)C(NC(=O)c1ccccc1)=C(Cl)Cl	2	-7	-14	3	1	0.074
COc1ccc(-c2cnn3c4c(c(C)nc23)CCN4C(C)C)cc1OC	-5	-3	-11	0	-6	0.93
COC(=O)c1cc2ccsc2n1Cc1nc(-c2ccc(Cl)cc2)oc1C	1	-5	3	-2	12	-1.3
COc1ccc(-c2nnc(SCC(=O)c3ccc[nH]3)o2)cc1	2	13	-11	-3	3	0.72
O=C(C1COc2ccccc2O1)N1CCc2ccccc2C1 (centres undefined)	3	-2	-9	1	-3	-1.6
CCOC(=O)c1c(-c2ccc(-c3ccccc3)cc2)csc1NC(=O)C1C2CCC(O2)C1C(=O)O (centres undefined)	14	11	-9	0	-1	-4.6*
COc1ccccc1NC(=O)CSc1nnc(-c2ccccc2)o1	5	-8	58*	3	7	-2.2
COc1ccccc1-n1c(SCC(=O)NC(C)(C)C)nc(O)cc1=O	-3	7	-4	-12	2	1.3
COc1ccc(NC(=O)C2CCN(Cc3cnn(-c4ccccc4)c3-n3cccc3)CC2)cc1OC	0	-36	-4	6	6	-1.5
CN1CCN(CCCN2c3ccccc3Sc3ccc(Cl)cc32)CC1	.	.	.	.	.	-5.1*!
CCCCn1c(SCC(=O)N2c3ccccc3Sc3ccccc32)nc2c1c(=O)n(C)c(=O)n2C	2	2	-6	7	0	-4.8*
Cc1ccccc1-c1nnc(SCCOc2ccc3c(C)cc(=O)oc3c2)o1	-1	5	-9	2	7	-0.43
CCN(CC)c1ccc(/C=c2/sc3nnc(-c4ccccc4C)n3c2=O)cc1	1	-185	-36	-2	118*[fluorescence artefact?]	-2.9
CCC1SC2=NC(C)=C(C(=O)OCCOC)C(/C=C/c3ccccc3OC)N2C1=O (centres undefined)	12	10	-5	9	9	-5.8*
Cn1cccc1Cc1nnc(SCC(=O)N2CCCc3ccccc32)n1-c1ccc(F)cc1	.	.	.	.	.	-7.9*
O=C1c2[nH]nc(-c3ccccc3O)c2C(c2ccc(F)cc2)N1Cc1ccco1 (centres undefined)	2	-19	-2	1	14	-4.5*
COc1ccc(OCCN2C(=O)NC(C)(c3ccc(C)cc3)C2=O)cc1 (centres undefined)	1	-4	-4	5	4	-1.8
O=C(C(Cc1ccccc1)n1cccc1)N1CCN(c2cccc(Cl)c2)CC1 (centres undefined)	1	1	-8	-3	2	-4.3
COc1ccc(N2CCN(C(=O)CN(Cc3ccccc3)S(C)(=O)=O)CC2)cc1	1	16	-12	4	4	-0.21
COc1ccccc1N1CCN(CC(=O)c2c(C)n(C)c3ccccc23)CC1	3	2	-5	4	3	0.16
COc1ccccc1-c1nnc(SCC(=O)NCc2c(C)c(Cl)cc(C(C)C)c2O)o1	0	0	-9	-2	8	.
CCc1nc2scc(-c3ccccc3)c2c(=O)n1N	3	12	-3	7	9	0.83
SMILES	FAK inh	Plk1 PBD FP	PLK1 kinase inh	EphB4 antag	Rev-RRE block	Cav32 inh
Cc1ccccc1OCCNC(=O)c1ccccc1Sc1ccccc1C#N	-3	6	-7	-8	12	-5.5*
O=S(=O)(Cc1ccccc1)N1CCN(C/C=C/c2ccccc2)CC1	-1	3	-14	-2	2	-2.2
CCOC(=O)N1CCN(S(=O)(=O)c2ccc(C)cc2)C1c1ccccc1 (centres undefined)	-2	5	2	-7	5	-4.1*
CCCCC(=O)N(Cc1ccc(-c2ccccc2-c2nn[nH]n2)cc1)[C@H](C(=O)O)C(C)C	.	.	.	.	.	0.29
CSCC(=O)NS(=O)(=O)c1ccc(C)cc1	.	.	.	.	.	0.44
CCN=C(NCC)SC1CC(=O)N(c2cccc(OCC)c2)C1=O (centres undefined)	1	-3	4	5	5	-0.86
CCOC(=O)CN1C(=O)C(Sc2n[nH]c(-c3ccc(O)cc3)n2)CCc2ccccc21 (centres undefined)	1	24	-2	-3	5	-6.5*
CCCN(N=Nc1cccc([N+](=O)[O-])c1)c1cccc([N+](=O)[O-])c1	-1	-22	1	-1	11	-4.2*
Cc1ccccc1N(CC(=O)NCCSC1CCCCC1)S(=O)(=O)c1ccccc1	2	-8	-7	-6	5	-6*
COc1ccc(C2C=C(c3ccccc3)Nc3ncnn32)cc1 (centres undefined)	3	-25	-21	5	45*	-2.2
O=C(Nc1ccccc1)c1ccccc1NS(=O)(=O)c1ccc(Cl)s1	-6	8	-17	-3	1	-8.7*
CC1CCN(S(=O)(=O)c2cccc(C(=O)NCc3cccs3)c2)CC1	0	-4	3	4	13	-7.3*
CCO[C@@H]1OC(C(=O)N2CCOCC2)=C[C@H](c2ccc(C(F)(F)F)cc2)[C@H]1CCCO	.	.	.	.	.	-0.67
COCCn1nnnc1CN1CCC(O)(c2cccc(C(F)(F)F)c2)CC1	.	.	.	.	.	0.16
CCOC(=O)C1CCN(C(=O)CSC2=NCCS2)CC1	.	.	.	.	.	-1.2
COc1ccc(OC)c(-n2c(SC)nnc2-c2c[nH]c3ccccc23)c1	-4	24	68*	-5	3	0.34
O=C(CN(C(=O)c1cc2c(s1)CCC2)C1CCCC1)NCc1cccs1	0	9	-13	-1	1	-2.6
Cc1ccc(-c2nnn(CC(=O)NC3CC4CCC3C4)n2)cc1 (centres undefined)	-6	11	-2	9	12	-1.6
O=C(CCCOc1ccccc1)NCC1CCCO1 (centres undefined)	-1	22	1	-1	0	0.65
CC1CCN(c2nc3ccc(C(=O)N4CCN(Cc5ccccc5)CC4)cc3s2)CC1	-5	-25	-14	1	-1	-5.8*
CCOC(=O)c1cc2c(=O)n3cccc(C)c3nc2n(CC2CCCO2)c1=NC(C)=O (centres undefined)	-3	0	-9	0	-5	5.1*
Cc1nn(Cc2ccc([N+](=O)[O-])cc2)c(=O)n1-c1ccccc1	1	9	-17	-2	-1	-1.3
O=C(NCc1ccco1)C1CCN(C(=O)c2cc3sccc3n2Cc2ccc(F)cc2)CC1	1	-12	-8	-5	5	-1.7
